21 compounds from ChEMBL document CHEMBL2169760 (J Med Chem, 2012) can be followed below.

The target in series [1] is T1, Adenosine receptor A1 (Homo sapiens) (UniProt P30542).
T1 sequence (whole entry): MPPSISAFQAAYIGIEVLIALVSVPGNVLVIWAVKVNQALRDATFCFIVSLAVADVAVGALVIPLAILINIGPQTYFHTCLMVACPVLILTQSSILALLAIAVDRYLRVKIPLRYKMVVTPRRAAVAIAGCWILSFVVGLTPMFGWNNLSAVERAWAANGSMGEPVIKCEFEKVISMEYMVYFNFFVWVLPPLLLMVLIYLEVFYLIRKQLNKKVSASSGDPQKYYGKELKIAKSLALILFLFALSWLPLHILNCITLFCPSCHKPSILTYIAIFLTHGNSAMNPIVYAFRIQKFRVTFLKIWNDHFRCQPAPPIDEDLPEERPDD
Put plainly: Activity at human A1 adenosine receptor expressed in CHO cells assessed as inhibition of forskolin-stimulated cAMP production at 10 uM after 30 min. The format is functional, cell-based.

Series [2] has as its target T2, Adenosine receptor A2a (Homo sapiens, UniProt P29274). Put plainly: Displacement of [3H]CGS21680 from human A2a adenosine receptor expressed in HEK293 cells at 10 uM after 60 min by Perkin Elmer Liquid Scintillation Analyzer. The class given is cell-based.
The target of a further series is T3, Adenosine receptor A1 (Homo sapiens, UniProt P30542).
T3 sequence (P30542 whole entry): T1 sequence (whole entry)
Put plainly: Displacement of [3H]R-PIA from human A1 adenosine receptor expressed in CHO cells after 60 min by Perkin Elmer Liquid Scintillation Analyzer. The class given is cell-based.

In the next series the target is T4, Adenosine receptor A3 (Homo sapiens, UniProt P0DMS8).
T4 sequence (P0DMS8 whole entry): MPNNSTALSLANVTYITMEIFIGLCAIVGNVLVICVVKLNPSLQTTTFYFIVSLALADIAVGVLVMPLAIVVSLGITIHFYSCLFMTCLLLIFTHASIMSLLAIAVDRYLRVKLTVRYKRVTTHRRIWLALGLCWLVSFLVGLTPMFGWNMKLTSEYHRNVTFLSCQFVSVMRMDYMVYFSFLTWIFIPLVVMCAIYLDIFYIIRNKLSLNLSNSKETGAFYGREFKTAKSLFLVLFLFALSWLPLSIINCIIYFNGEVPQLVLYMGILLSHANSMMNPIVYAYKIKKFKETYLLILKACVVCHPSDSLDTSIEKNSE
Put plainly: Displacement of [125I]I-AB-MECA from human A3 adenosine receptor expressed in CHO cells after 60 min Packard Cobra 2 gamma-counter. The format is cell-based.

Series [3] concerns the target T1, Adenosine receptor A1 (Homo sapiens). Put plainly: Displacement of [3H]R-PIA from human A1 adenosine receptor expressed in CHO cells at 10 uM after 60 min by Perkin Elmer Liquid Scintillation Analyzer. The format is cell-based.
Series [4] has as its target T2, Adenosine receptor A2a. Put plainly: Displacement of [3H]CGS21680 from human A2a adenosine receptor expressed in HEK293 cells after 60 min by Perkin Elmer Liquid Scintillation Analyzer. The format is cell-based.
In series [5] the test system is Mus musculus. The series can be described thus: Anticonvulsant activity in CF-1 albino mouse assessed as protection against subcutaneous metrazol-induced seizures at 1 mg/kg, ip. The class given is functional, organism-based. Set-up: dose 1 mg/kg. The method, boiled down: (§1)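 Dosed i.p. at 0.01 ml/g from a DMSO stock diluted to 10% DMSO (v/v) final. Single doses tested in traditional MES or s.c. metrazol seizure tests at the time of peak effect. Scored qualitatively as number of animals protected from convulsions (groups of 4–8).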

In series [6] the test system is Mus musculus. The series can be described thus: Anticonvulsant activity in CF-1 albino mouse assessed as protection against maximal electroshock-induced seizures at 3 mg/kg, ip by MES test. The format is functional, organism-based. Also on record: dose 3 mg/kg. Summed up:
as §1

Series [7] has as its system Mus musculus. Put plainly: Anticonvulsant activity in CF-1 albino mouse assessed as protection against maximal electroshock-induced seizures at 1 mg/kg, ip by MES test. Also on record: dose 1 mg/kg. The format is functional, organism-based. Summed up: as §1
The subject of series [8] is Mus musculus. The series can be described thus: Anticonvulsant activity in ip dosed CF-1 albino mouse assessed as protection against 6 Hz psychomotor seizure after 1 hr by minimal clonic seizure test. The class given is functional. The note with it: CF-1, ip. Summed up:
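Corneal 6 Hz stimulation (32 mA, 3 s, CC97) applied 1 h post-dose (time of peak effect). Absence of minimal clonic/automatistic behavior counted as protection.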

In series [9] the test system is Mus musculus. The series can be described thus: Anticonvulsant activity in CF-1 albino mouse assessed as protection against maximal electroshock-induced seizures at 2 mg/kg, ip by MES test. The class given is functional, organism-based. Set-up: dose 2 mg/kg. The method, boiled down:
as §1

The test system of series [10] is Mus musculus. The series can be described thus: Anticonvulsant activity in CF-1 albino mouse assessed as protection against subcutaneous metrazol-induced seizures at 3 mg/kg, ip. The class given is functional, organism-based. Set-up: dose 3 mg/kg. The method, boiled down: as §1
Series [11] concerns Mus musculus. The series can be described thus: Anticonvulsant activity in ip dosed CF-1 albino mouse administered as single dose after 1 hr by corneal kindled mouse test. The format is functional, organism-based. Summed up: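 Mice corneally kindled twice daily (3 mA, 3 s, about 12 days, tetracaine/saline drop before each stimulation) and re-stimulated the day before testing. Single i.p. dose given (n = 4 or 8), then challenged with 3 mA for 3 s at 1 h post-injection. EC50 (±SE) determined.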

Series [12] has as its system Mus musculus. The series can be described thus: Toxicity in ip dosed CF-1 albino mouse assessed as behavioral changes by rotarod test. The note with it: in vivo. The format is organism-based.
The subject of series [13] is Mus musculus. Put plainly: Toxicity in ip dosed CF-1 albino mouse assessed as behavioral changes after 4 hrs by rotarod test. The class given is organism-based. The note with it: in vivo.
Series [14] deals with Adenosine receptors; A1 & A3 (Homo sapiens) (UniProt P30542+P0DMS8). The series can be described thus: Selectivity ratio of Ki for human A3 adenosine receptor to Ki for human A1 adenosine receptor.
Another series is filed under the species Homo sapiens. The series can be described thus: Selectivity ratio of Ki for human A2a adenosine receptor to Ki for human A1 adenosine receptor.

Calls of active or inactive are those of the source. No cut-off for these calls is given here.

T2 sequence (P29274 whole entry): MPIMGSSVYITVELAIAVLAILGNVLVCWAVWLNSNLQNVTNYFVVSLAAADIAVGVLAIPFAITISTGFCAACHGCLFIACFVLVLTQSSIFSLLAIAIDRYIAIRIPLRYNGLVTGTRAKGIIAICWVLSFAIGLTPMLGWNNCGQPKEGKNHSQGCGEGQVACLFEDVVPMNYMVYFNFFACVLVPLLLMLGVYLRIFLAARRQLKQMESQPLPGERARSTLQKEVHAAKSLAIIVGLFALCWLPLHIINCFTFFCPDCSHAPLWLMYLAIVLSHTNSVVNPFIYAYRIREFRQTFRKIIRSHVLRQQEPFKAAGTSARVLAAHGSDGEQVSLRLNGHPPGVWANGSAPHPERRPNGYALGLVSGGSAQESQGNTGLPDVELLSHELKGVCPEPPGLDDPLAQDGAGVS

Consider `O[C@@H]1[C@H](O)[C@@H]2C[C@@H]2[C@H]1n1cnc2c(N[C@H](CC3CC3)C3CC3)nc(Cl)nc21`, for which the inhibition in series [1] is 18.4%.

As to `O[C@@H]1[C@H](O)[C@@H]2C[C@@H]2[C@H]1n1cnc2c(NCC(C3CC3)C3CC3)nc(Cl)nc21`, the inhibition in [1] was -9%; on Adenosine receptor A2a [2], 45%.

For the compound `O[C@@H]1[C@H](O)[C@@H]2C[C@@H]2[C@H]1n1cnc2c(N[C@@H](c3ccccc3)C3CC3)nc(Cl)nc21`, the Ki at Adenosine receptor A1 was determined as 3000 nM; on Adenosine receptor A3, 790 nM. Also, the inhibition was -7.4% in [1] and 46% on Adenosine receptor A2a [2].

Take `CC[C@H](Nc1nc(Cl)nc2c1ncn2[C@H]1[C@H](O)[C@H](O)[C@@H]2C[C@@H]21)C1CC1`: the inhibition in series [1] stood at 57.9%.

Regarding `O[C@@H]1[C@H](O)[C@@H]2C[C@@H]2[C@H]1n1cnc2c(NC(C3CCCC3)C3CCCC3)nc(Cl)nc21`, the inhibition in series [3] stood at 34%.

Regarding `O[C@@H]1[C@H](O)[C@@H]2C[C@@H]2[C@H]1n1cnc2c(NC(C3CC3)C3CC3)nc(I)nc21`, the Ki stood at 488 nM on Adenosine receptor A1, 182 nM on Adenosine receptor A3 and 2230 nM at Adenosine receptor A2a [4].

With `OC[C@H]1O[C@@H](n2cnc3c(NC4CCCC4)ncnc32)[C@H](O)[C@@H]1O`, in series [1], the inhibition stood at 100%.

Regarding `O[C@@H]1[C@H](O)[C@@H]2C[C@@H]2[C@H]1n1cnc2c(N[C@@H](CC3CC3)C3CC3)nc(Cl)nc21`, in series [1], the inhibition amounted to 24%.

As to `OC[C@H]1O[C@@H](n2cnc3c(NC4CCCC4)nc(Cl)nc32)[C@H](O)[C@@H]1O`, the result in the series with Mus musculus [5], in the series on Mus musculus [6], in the series with Mus musculus [7], with Mus musculus [9] and with Mus musculus [10] was inactive. In addition, the 50% effective dose (ED50) with Mus musculus [8] was determined as 0.12 mg/kg.

As for `O[C@@H]1[C@H](O)[C@@H]2C[C@@H]2[C@H]1n1cnc2c(N[C@H](c3ccccc3)C3CC3)nc(Cl)nc21`, the inhibition in series [3] is 50%; in [1], -2.4%; on Adenosine receptor A2a [2] it was 36%. The affinity at Adenosine receptor A3 corresponds to a Ki of 2200 nM.

For the compound `O[C@@H]1[C@H](O)[C@@H]2C[C@@H]2[C@H]1n1cnc2c(N[C@@H](C3CCC3)C3CC3)nc(Cl)nc21`, the Ki on Adenosine receptor A1 stood at 270 nM; on Adenosine receptor A3, 2930 nM; at Adenosine receptor A2a [4], 5470 nM. In addition, in series [1], the inhibition came out at 33.4%.

On to `NNc1nc(NC(C2CC2)C2CC2)c2ncn([C@H]3[C@H](O)[C@H](O)[C@@H]4C[C@@H]43)c2n1`, for which the Ki on Adenosine receptor A1 worked out at 210 nM; on Adenosine receptor A3, 70 nM. On Adenosine receptor A2a [2], the inhibition was determined as 43%.

On to `O[C@@H]1[C@H](O)[C@@H]2C[C@@H]2[C@H]1n1cnc2c(NC(C3CC3)C3CC3)ncnc21`, for which the results for the inhibition constant (Ki) on Adenosine receptor A1 and on Adenosine receptor A3 were 56.1 nM and 17 nM, respectively. Moreover, the inhibition on Adenosine receptor A2a [2] was 38%.

For `CC(C)[C@@H](Nc1nc(Cl)nc2c1ncn2[C@H]1[C@H](O)[C@H](O)[C@@H]2C[C@@H]21)C1CC1`, the inhibition in [1] is 33.8%.

Turning to `O[C@@H]1[C@H](O)[C@@H]2C[C@@H]2[C@H]1n1cnc2c(NC(C3CC3)C3CC3)nc(Cl)nc21`, the EC50 in the series on Mus musculus [11] amounted to 1.79 mg/kg. The outcome in the series on Mus musculus [5], with Mus musculus [6], in the series with Mus musculus [7], with Mus musculus [9] and with Mus musculus [10] was inactive. Besides, in the series on Mus musculus [12], the TD50 is over 30 mg/kg. For the same compound, the ED50 with Mus musculus [8] was determined as 2.74 mg/kg.

Consider `CC[C@@H](Nc1nc(Cl)nc2c1ncn2[C@H]1[C@H](O)[C@H](O)[C@@H]2C[C@@H]21)C1CC1`, for which the inhibition in series [1] is 37.3%.

Consider `O=C(O)c1cnn(-c2nc(NC(C3CC3)C3CC3)c3ncn([C@H]4[C@H](O)[C@H](O)[C@@H]5C[C@@H]54)c3n2)c1`, for which the inhibition constant (Ki) was found to be 1080 nM at Adenosine receptor A1 and 640 nM on Adenosine receptor A3. In addition, the inhibition at Adenosine receptor A2a [2] was found to be 17%.

For `NCCNC(=O)Cc1ccc(NC(=O)Cc2ccc(Nc3ncnc4c3ncn4[C@@H]3O[C@H](CO)[C@@H](O)[C@H]3O)cc2)cc1`, the TD50 in the series with Mus musculus [13] turned out to be 0.14 mg/kg. Moreover, the result with Mus musculus [5], with Mus musculus [6], in the series with Mus musculus [7], in the series with Mus musculus [9] and with Mus musculus [10] was inactive. Also, the inhibition in series [1] was 94%. Moreover, the ED50 in the series on Mus musculus [8] worked out at 0.03 mg/kg. At Adenosine receptor A3, this compound displayed an inhibitory constant (Ki) of 12.4 nM.

`COC(=O)c1cnn(-c2nc(NC(C3CC3)C3CC3)c3ncn([C@H]4[C@H](O)[C@H](O)[C@@H]5C[C@@H]54)c3n2)c1`: the results for the inhibition constant (Ki) on Adenosine receptor A1, on Adenosine receptor A3 and on Adenosine receptor A2a [4] were 730 nM, 490 nM and 4110 nM, respectively.

As for `O[C@@H]1[C@H](O)[C@@H]2C[C@@H]2[C@H]1n1cnc2c(N[C@H](C3CCC3)C3CC3)nc(Cl)nc21`, the inhibition constant Ki on Adenosine receptor A1 amounted to 120 nM; at Adenosine receptor A3 it was 2790 nM; on Adenosine receptor A2a [4], 6450 nM. In series [1], the inhibition was found to be 18.1%. The results for the Ratio Ki (in series [14]; in the series listed under Homo sapiens) were 23 and 53, respectively.

In the case of `CC(C)[C@H](Nc1nc(Cl)nc2c1ncn2[C@H]1[C@H](O)[C@H](O)[C@@H]2C[C@@H]21)C1CC1`, the inhibition in series [1] stood at 20.8%.
